Source: ChEMBL document CHEMBL5058577, “EUbOPEN Chemogenomics Library 2 (Multiplex)” (2022)

Tested on: U2OS
Experiment: Multiplex assay against U2OS
Format: toxicity, cell-based
Details: human
Method in brief: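 Imaging took place on a CQ1 microscope at 37°C and 5% CO2 once compound had been added to live cells stained at seeding with Hoechst33342, BioTracker Green Microtubule Cytoskeleton Dye, MitoTracker Red and Annexin V Alexa Fluor 680. CellPathfinder machine-learning gating classed cells as Hoechst high-intensity objects or normal cells, classed normal cells as having healthy, pyknosed or fragmented nuclei, and classed pyknosed cells as mitotic or apoptotic. Tubulin, mitochondrial-mass and membrane-permeability phenotypes are per cents of the healthy-nucleus cells.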

[1] = 12 h, 1 µM, compound concentration 1 uM, replicate 1
[2] = 12 h, 1 µM, compound concentration 1 uM, replicate 2
[3] = 12 h, 10 µM, compound concentration 10 uM, replicate 1
[4] = 12 h, 10 µM, compound concentration 10 uM, replicate 2
[5] = 24 h, 1 µM, compound concentration 1 uM, replicate 1
[6] = 24 h, 1 µM, compound concentration 1 uM, replicate 2
[7] = 24 h, 10 µM, compound concentration 10 uM, replicate 1
[8] = 24 h, 10 µM, compound concentration 10 uM, replicate 2
[9] = 48 h, 1 µM, compound concentration 1 uM, replicate 1
[10] = 48 h, 1 µM, compound concentration 1 uM, replicate 2
[11] = 48 h, 10 µM, compound concentration 10 uM, replicate 1
[12] = 48 h, 10 µM, compound concentration 10 uM, replicate 2

Cc1cc(-c2ccc3c(c2)CC[C@H]3N2CC3(CCN(C(=O)Cc4cn5cc(C)sc5n4)CC3)C2)ncn1 [PF-5190457]
Population Apoptotic (%) [1]: 82% | Population Fragmented Nuclei (%) [1]: 24% | Population Healthy Nuclei (%) [1]: 65% | Population Hoechst High Intensity Objects (%) [1]: 1% | Population Membrane Permeable-Phenotype (%) [1]: 7% | Population Mitochondria Different-Phenotype (%) [1]: 3% | Population Mitotic Cells (%) [1]: 17% | Population Normal (%) [1]: 98% | Population Pyknosed Nuclei (%) [1]: 9% | Population Tubulin-Different-Phenotype (%) [1]: 4% | Total Cell Count [1]: 239 | Population Apoptotic (%) [2]: 63% | Population Fragmented Nuclei (%) [2]: 21% | Population Healthy Nuclei (%) [2]: 66% | Population Hoechst High Intensity Objects (%) [2]: 0% | Population Membrane Permeable-Phenotype (%) [2]: 4% | Population Mitotic Cells (%) [2]: 36% | Population Normal (%) [2]: 100% | Population Pyknosed Nuclei (%) [2]: 11% | Population Tubulin-Different-Phenotype (%) [2]: 3% | Total Cell Count [2]: 93 | Population Apoptotic (%) [3]: 61% | Population Fragmented Nuclei (%) [3]: 18% | Population Healthy Nuclei (%) [3]: 66% | Population Hoechst High Intensity Objects (%) [3]: 2% | Population Membrane Permeable-Phenotype (%) [3]: 7% | Population Mitochondria Different-Phenotype (%) [3]: 5% | Population Mitotic Cells (%) [3]: 38% | Population Normal (%) [3]: 97% | Population Pyknosed Nuclei (%) [3]: 14% | Population Tubulin-Different-Phenotype (%) [3]: 5% | Total Cell Count [3]: 238 | Population Apoptotic (%) [4]: 71% | Population Fragmented Nuclei (%) [4]: 14% | Population Healthy Nuclei (%) [4]: 74% | Population Hoechst High Intensity Objects (%) [4]: 1% | Population Membrane Permeable-Phenotype (%) [4]: 8% | Population Mitochondria Different-Phenotype (%) [4]: 10% | Population Mitotic Cells (%) [4]: 28% | Population Normal (%) [4]: 98% | Population Pyknosed Nuclei (%) [4]: 11% | Population Tubulin-Different-Phenotype (%) [4]: 6% | Total Cell Count [4]: 126 | Population Apoptotic (%) [5]: 69% | Population Fragmented Nuclei (%) [5]: 25% | Population Healthy Nuclei (%) [5]: 66% | Population Hoechst High Intensity Objects (%) [5]: 1% | Population Membrane Permeable-Phenotype (%) [5]: 8% | Population Mitochondria Different-Phenotype (%) [5]: 3% | Population Mitotic Cells (%) [5]: 30% | Population Normal (%) [5]: 98% | Population Pyknosed Nuclei (%) [5]: 8% | Population Tubulin-Different-Phenotype (%) [5]: 5% | Total Cell Count [5]: 282 | Population Apoptotic (%) [6]: 33% | Population Fragmented Nuclei (%) [6]: 21% | Population Healthy Nuclei (%) [6]: 76% | Population Hoechst High Intensity Objects (%) [6]: 0% | Population Membrane Permeable-Phenotype (%) [6]: 6% | Population Mitochondria Different-Phenotype (%) [6]: 1% | Population Mitotic Cells (%) [6]: 66% | Population Normal (%) [6]: 99% | Population Pyknosed Nuclei (%) [6]: 2% | Population Tubulin-Different-Phenotype (%) [6]: 2% | Total Cell Count [6]: 126 | Population Apoptotic (%) [7]: 67% | Population Fragmented Nuclei (%) [7]: 18% | Population Healthy Nuclei (%) [7]: 72% | Population Hoechst High Intensity Objects (%) [7]: 2% | Population Membrane Permeable-Phenotype (%) [7]: 3% | Population Mitochondria Different-Phenotype (%) [7]: 0% | Population Mitotic Cells (%) [7]: 32% | Population Normal (%) [7]: 97% | Population Pyknosed Nuclei (%) [7]: 9% | Population Tubulin-Different-Phenotype (%) [7]: 1% | Total Cell Count [7]: 295 | Population Apoptotic (%) [8]: 84% | Population Healthy Nuclei (%) [8]: 69% | Population Hoechst High Intensity Objects (%) [8]: 1% | Population Membrane Permeable-Phenotype (%) [8]: 11% | Population Mitochondria Different-Phenotype (%) [8]: 8% | Population Mitotic Cells (%) [8]: 15% | Population Normal (%) [8]: 98% | Population Pyknosed Nuclei (%) [8]: 12% | Population Tubulin-Different-Phenotype (%) [8]: 4% | Total Cell Count [8]: 154 | Population Apoptotic (%) [9]: 84% | Population Fragmented Nuclei (%) [9]: 20% | Population Healthy Nuclei (%) [9]: 71% | Population Hoechst High Intensity Objects (%) [9]: 0% | Population Membrane Permeable-Phenotype (%) [9]: 7% | Population Mitochondria Different-Phenotype (%) [9]: 4% | Population Mitotic Cells (%) [9]: 15% | Population Normal (%) [9]: 99% | Population Pyknosed Nuclei (%) [9]: 8% | Population Tubulin-Different-Phenotype (%) [9]: 4% | Total Cell Count [9]: 402 | Population Apoptotic (%) [10]: 66% | Population Fragmented Nuclei (%) [10]: 16% | Population Healthy Nuclei (%) [10]: 78% | Population Hoechst High Intensity Objects (%) [10]: 2% | Population Membrane Permeable-Phenotype (%) [10]: 4% | Population Mitochondria Different-Phenotype (%) [10]: 2% | Population Mitotic Cells (%) [10]: 33% | Population Normal (%) [10]: 97% | Population Pyknosed Nuclei (%) [10]: 5% | Population Tubulin-Different-Phenotype (%) [10]: 2% | Total Cell Count [10]: 184 | Population Apoptotic (%) [11]: 74% | Population Fragmented Nuclei (%) [11]: 16% | Population Healthy Nuclei (%) [11]: 71% | Population Hoechst High Intensity Objects (%) [11]: 3% | Population Membrane Permeable-Phenotype (%) [11]: 5% | Population Mitochondria Different-Phenotype (%) [11]: 2% | Population Mitotic Cells (%) [11]: 25% | Population Normal (%) [11]: 96% | Population Pyknosed Nuclei (%) [11]: 12% | Population Tubulin-Different-Phenotype (%) [11]: 3% | Total Cell Count [11]: 389 | Population Apoptotic (%) [12]: 76% | Population Fragmented Nuclei (%) [12]: 18% | Population Membrane Permeable-Phenotype (%) [12]: 11% | Population Mitochondria Different-Phenotype (%) [12]: 6% | Population Mitotic Cells (%) [12]: 23% | Population Pyknosed Nuclei (%) [12]: 10% | Population Tubulin-Different-Phenotype (%) [12]: 4% | Total Cell Count [12]: 217
